The values below come from ChEMBL document CHEMBL2321840, “Synthesis and structure-activity relationships of indazole arylsulfonamides as allosteric CC-chemokine receptor 4 (CCR4) antagonists” (J Med Chem, 2013).

In brackets after ≈: the same amount, converted by molar mass.

Data set [1] is described as follows: Lipophilicity, log D of the compound by chromatographic analysis. It counts as physicochemical. In a few lines:
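Chromatographic log D measured at pH 7.4.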

The nature of data set [2]: Kinetic solubility of the compound by chemiluminescent nitrogen detection assay. The following applies: read-out: Kinetic_solubility. It counts as physicochemical.
A short description of data set [3]: (§1) Volume of distribution at steady state in Beagle dog at 0.5 mg/kg, iv. Type of data set: ADME, organism-based, Canis lupus familiaris. On the set-up: dose 0.5 mg/kg, route intravenous. The following applies: beagle, in vivo, read-out: Vdss.
Data set [4] can be described thus: Oral bioavailability in Beagle dog at 1 mg/kg. Type of data set: ADME, organism-based, Canis lupus familiaris. Conditions: in vivo.
Data set [5] in a line: Dissociation constant, pKa of the compound. It counts as physicochemical.
Data set [6] is described as follows: Plasma protein binding in human by equilibrium dialysis technique. It counts as ADME, cell-free. The following applies: read-out: PPB (converted). A digest of the protocol: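 Rapid equilibrium dialysis in CD rat, beagle dog or human plasma, with compound at a nominal 1 μg/mL; n = 3.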
Data set [7] is described as follows: in vivo. The following applies: beagle, dog, iv, 0.5 mg/kg.
The nature of data set [8]: Oral bioavailability in CD rat at 1 mg/kg. It counts as ADME, organism-based. The following applies: in vivo. A digest of the protocol: (§2)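 CD rat pharmacokinetics, with compounds given as solutions in DMSO–PEG200–H₂O (5:45:50); one analogue used a 10:40:50 ratio.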
A short description of data set [9]: in vivo. Conditions: CD, rat, iv, 1 mg/kg.
For data set [10], the target named is T1, C-C chemokine receptor type 4 (Homo sapiens, UniProt P51679).
T1 sequence (P51679 whole entry): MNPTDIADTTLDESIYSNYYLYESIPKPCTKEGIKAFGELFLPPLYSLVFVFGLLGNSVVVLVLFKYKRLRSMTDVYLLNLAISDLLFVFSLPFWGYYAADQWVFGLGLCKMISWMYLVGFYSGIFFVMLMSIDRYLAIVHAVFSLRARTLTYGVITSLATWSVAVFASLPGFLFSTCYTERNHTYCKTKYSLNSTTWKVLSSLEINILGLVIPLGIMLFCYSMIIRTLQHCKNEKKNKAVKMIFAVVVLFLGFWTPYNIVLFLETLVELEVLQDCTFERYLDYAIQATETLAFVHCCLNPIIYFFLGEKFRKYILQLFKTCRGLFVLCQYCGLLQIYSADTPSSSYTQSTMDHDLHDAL
The data set is described as follows: Antagonist activity at CCR4 receptor in human whole blood assessed as F-actin polymerization after 30 mins by FACS-based flow cytometric analysis. The following applies: read-out: pA2 (converted). A general note: A flow cytometer gives signals particle by particle.

Data set [11] has as its target T1, C-C chemokine receptor type 4. The data set is described as follows: Antagonist activity at human recombinant CCR4 receptor expressed in CHO cell membranes by [35S]GTPgammaS binding assay. It counts as functional. In general terms: Binding of GTPγS marks nucleotide exchange on a G protein.
A short description of data set [12]: in vivo. Conditions: CD, rat, iv, 1 mg/kg. The source holds these as a separate data set.
The nature of data set [13]: in vivo. Conditions: beagle, dog, iv, 0.5 mg/kg. The source holds these as a separate data set.
A short description of data set [14]: Volume of distribution at steady state in CD rat at 1 mg/kg, iv and 1 mg/kg, po. It counts as ADME, organism-based. The following applies: in vivo, read-out: Vdss. A digest of the protocol:
as §2

The species named for data set [15] is Canis familiaris. The following applies: dog, in vivo, iv, 0.5 mg/kg.
Data set [16] deals with Canis familiaris. Described as §1. It counts as ADME, organism-based, Canis lupus familiaris. On the set-up: dose 0.5 mg/kg, route intravenous. The following applies: in vivo.
Data set [17] is described as follows: Equilibrium solubility of the compound in simulated gastric fluid at pH 1.6 after 24 hrs by HPLC analysis. Type of data set: physicochemical. In a few lines: (§3)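 Solid compound was equilibrated 24 h in the stated medium: water, SGF pH 1.6, FeSSIF pH 6.5, FaSSIF pH 6.5 or saline. Dissolved compound was quantified by HPLC.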
A short description of data set [18]: Equilibrium solubility of the compound in water after 24 hrs by HPLC analysis. Type of data set: physicochemical. In a few lines: as §3
A short description of data set [19]: Equilibrium solubility of the compound in fasted-state simulated intestinal fluid at pH 6.5 after 24 hrs by HPLC analysis. It counts as physicochemical. In a few lines:
as §3

The nature of data set [20]: Equilibrium solubility of the compound in fed-state simulated intestinal fluid at pH 6.5 after 24 hrs by HPLC analysis. It counts as physicochemical. In a few lines: as §3

Broadly, the chromatographic logD is lipophilicity estimated from chromatographic retention. Read a low chromatographic logD as a more hydrophilic compound. The term bioavailability denotes the share of a dose that reaches the circulation, judged against a reference dose that is usually intravenous. For orientation: pKa means the negative logarithm of the acid dissociation constant. Read a low pKa as a group that gives up its proton readily. With `COc1cccc2c1c(NS(=O)(=O)c1ccc(Cl)s1)nn2Cc1cccc(CNC(C)=O)c1`, the chromatographic logD in data set [1] turned out to be 4.1. For the same compound, the solubility kinetic in data set [2] was ≥ 124 µg/mL. The Vd in data set [3] came to 3.2 L/kg. Moreover, the bioavailability in [4] turned out to be 49%. The same compound registered a pKa in [5] of 6.6. Also, the fraction unbound in data set [6] was 0.005.

As usually defined, the clearance is a measure of how efficiently the substance is removed, as volume per time. The low end stands for inefficient removal, the high end for efficient removal. What is called half-life is the time needed for the level to fall by half in the phase considered. The term IC50 denotes the point on the concentration scale where inhibition reaches its midpoint. On to `COc1cccc2c1c(NS(=O)(=O)c1ccc(Cl)s1)nn2Cc1cccc(CNC(=O)[C@@H]2COCCN2)c1`, for which the clearance in the data set “in vivo [7]” worked out at 41 mL/min/kg; in the data set “in vivo [12]”, 18 mL/min/kg. In data set [1], this compound showed a chromatographic logD of 3.9. For the same compound, the solubility kinetic in data set [2] is ≥ 212 µg/mL. Also, the bioavailability in data set [8] came out at 32%; in [4], 39%. Further, the Vd was determined as 3 L/kg in data set [3] and 0.78 L/kg in [14]. For the same compound, the half-life is 1.2 h in “in vivo [9]” and 2.6 h in “in vivo [13]”. The Kb in data set [10] was 79.4 nM. Moreover, the 50% inhibitory concentration (IC50) in data set [11] was 15.8 nM. In addition, in [6], the fraction unbound is 0.018.

As usually defined, the Vdss is a proportionality between amount in the body and measured concentration, not a real space. Read a low Vdss as little distribution into tissue. In turn, `COc1cccc2c1c(NS(=O)(=O)c1ccc(Cl)s1)nn2Cc1cccc(CNC(=O)[C@@H]2CCCCN2)c1` displayed a chromatographic logD in [1] of 3.3. Further, the solubility kinetic in data set [2] is ≥ 220 µg/mL. Also, the bioavailability in data set [8] is < 1%. The t1/2 in the data set listed under Canis familiaris [15] is 0.95 h. Besides, the distribution volume (Vdss) with Canis familiaris [16] was 11 L/kg. Further, the half-life in “in vivo [9]” is 3 h. The Kb in data set [10] was 126 nM. In [11], the 50% inhibitory concentration (IC50) was 15.8 nM. The same compound gave a clearance in “in vivo [12]” of 29 mL/min/kg. Also, the Vd in data set [14] was 2.6 L/kg. Moreover, in [6], the fraction unbound was 0.078.

Regarding `CN[C@H](C)C(=O)NCc1cccc(Cn2nc(NS(=O)(=O)c3ccc(Cl)s3)c3c(OC)cccc32)c1`, the clearance in “in vivo [7]” and in “in vivo [12]” was 17 mL/min/kg throughout. Also, the chromatographic logD in data set [1] was 3.1. The solubility kinetic in [2] turned out to be 191 µg/mL (≈ 348 µM). The bioavailability in [8] amounted to 19%; in data set [4], 81%. In addition, the Vd was found to be 6 L/kg in data set [3] and 0.79 L/kg in [14]. Also, the half-life in “in vivo [9]” was 0.8 h; in “in vivo [13]”, 5.9 h. The Kb in data set [10] was 200 nM. For the same compound, the IC50 in data set [11] was 15.8 nM. In addition, the fraction unbound in data set [6] is 0.054.

As a reminder, the thermodynamic solubility is solubility found after equilibrating the solid with the medium. In the case of `COc1cc(F)cc2c1c(NS(=O)(=O)c1ccc(Cl)s1)nn2Cc1cccc(CNC(=O)C(C)(C)O)c1`, in data set [1], the chromatographic logD is 4.2. The solubility (thermodynamic) at 24 h is 1 µg/mL (≈ 1.76 µM) in data set [17], 32 µg/mL (≈ 56.4 µM) in data set [18], 36 µg/mL (≈ 63.5 µM) in data set [19] and 33 µg/mL (≈ 58.2 µM) in [20]. Further, in data set [2], the solubility kinetic was ≥ 198 µg/mL. Also, the bioavailability in [8] is 90%. Moreover, in the data set “in vivo [9]”, the half-life is 1.8 h. For the same compound, the Kb in data set [10] is 631 nM. Besides, the concentration for half-maximal inhibition (IC50) in [11] was 15.8 nM. Besides, the clearance in “in vivo [12]” came to 19 mL/min/kg. Further, in data set [14], the Vd is 1.5 L/kg.

With `COc1cccc2c1c(NS(=O)(=O)c1ccc(Cl)s1)nn2Cc1cccc(CNC(=O)C(C)(C)N)c1`, the values for the clearance in the data set “in vivo [7]” and in the data set “in vivo [12]” were 18 mL/min/kg and 15 mL/min/kg, respectively. The same compound returned a chromatographic logD in data set [1] of 3.3. Moreover, in data set [2], the solubility kinetic is ≥ 180 µg/mL. Moreover, in [8], the bioavailability amounted to 29%. Moreover, the values for the Vd in [3] and in data set [14] were 5 L/kg and 0.84 L/kg, respectively. Also, the half-life in “in vivo [9]” was 1.3 h; in “in vivo [13]”, 2.4 h. The Kb in data set [10] was 141 nM. Moreover, the half-maximal inhibitory concentration (IC50) in [11] is 15.8 nM. Also, in data set [6], the fraction unbound was 0.04.
